# Measured values pooled from the literature.
# Lines come from different studies, so protocols differ.
Structure (SMILES),organism,assay,system,setting,measurement,value
c1cc(-c2ccc3ncnc(Nc4ncco4)c3c2)nc(N2CCOCC2)c1,Trypanosoma brucei,"parasite growth, SYBR Green",,48 h,GI50,190 nM
Cc1c2c(nn1C)CSCc1cc(n(C)n1)CSc1cc(c3ccccc3c1)OCCCc1c(C(=O)O)n(C)c3c-2c(Cl)ccc13,Enterococcus faecium,"microbial growth, broth dilution",,clinical isolate,MIC50,12.5 µM
COc1c(N2C[C@@H]3CCCN[C@@H]3C2)c(F)cc2c(=O)c(C(=O)O)cn(C3CC3)c12,Enterococcus faecium,microbial growth,,clinical isolate,MIC90,64 µg/mL
FC(F)(F)c1cc(Nc2ncnc3ccc(-c4cccc(N5CCOCC5)c4)cc23)ccc1Cl,Trypanosoma brucei,"parasite growth, SYBR Green",GAMBIENSE,,GI50,250 nM
C/C(=N\c1nc(N)nc(/N=C(\C)c2c(O)c3ccccc3oc2=O)n1)c1c(O)c2ccccc2oc1=O,Penicillium verrucosum,"microbial growth, broth dilution",,48 h,MIC,7.81 µg/mL
CN1CCC(Nc2ncnc3ccc(-c4cccc(N5CCOCC5)c4)cc23)CC1,Trypanosoma brucei,"parasite growth, SYBR Green",,48 h,GI50,4700 nM
CCOC(=O)c1cnc2c([N+](=O)[O-])cc(C(F)(F)F)cc2c1NCCc1ccccc1,Trypanosoma brucei,"parasite growth, resazurin",,72 h,EC50,> 10000 nM
C/C(=N\CCNCC/N=C(\C)c1c(O)c2ccccc2oc1=O)c1c(O)c2ccccc2oc1=O,Penicillium verrucosum,"microbial growth, broth dilution",,48 h,MIC,125 µg/mL
O=c1[nH]c(CCl)nc2scc(-c3ccc(F)cc3)c12,Trypanosoma brucei,"parasite growth, ATP luminescence",,24 h,EC50,1300 nM
O=[N+]([O-])c1ccc(Nc2ncnc3ccc(-c4cccc(N5CCOCC5)c4)cc23)cc1C(F)(F)F,Trypanosoma brucei,"parasite growth, SYBR Green",,48 h,GI50,8.4 nM
C/C(=N\CCNCCNCC/N=C(\C)c1c(O)c2ccccc2oc1=O)c1c(O)c2ccccc2oc1=O,Penicillium verrucosum,"microbial growth, broth dilution",,48 h,MIC,31.2 µg/mL
O=c1[nH]c(CCl)nc2scc(-c3ccccc3F)c12,Trypanosoma brucei,"parasite growth, ATP luminescence",,24 h,EC50,1000 nM
c1cc(-c2ccc3ncnc(Nc4ncco4)c3c2)nc(N2C[C@H]3C[C@@H]2CO3)n1,Trypanosoma brucei,"parasite growth, SYBR Green",,48 h,GI50,4700 nM
O=c1[nH]c(CCl)nc2scc(-c3ccc(C(F)(F)F)cc3)c12,Trypanosoma brucei,"parasite growth, ATP luminescence",,48 h,EC50,2500 nM
CC[C@H]1OC(=O)[C@H](C)[C@@H](O[C@H]2C[C@@](C)(OC)[C@@H](O)[C@H](C)O2)[C@H](C)[C@@H](O[C@@H]2O[C@H](C)C[C@H](N(C)C)[C@H]2O)[C@](C)(O)C[C@@H](C)/C(=N\OCOCCOC)[C@H](C)[C@@H](O)[C@]1(C)O,Enterococcus faecium,microbial growth,,clinical isolate,MIC90,> 128 µg/mL
c1cc(-c2ccc3ncnc(Nc4ncco4)c3c2)cc(N2C[C@H]3C[C@@H]2CO3)c1,Trypanosoma brucei,"parasite growth, SYBR Green",,48 h,GI50,2100 nM
C/C(=N\C(=O)/N=C(\C)c1c(O)c2ccccc2oc1=O)c1c(O)c2ccccc2oc1=O,Penicillium verrucosum,"microbial growth, broth dilution",,48 h,MIC,62.5 µg/mL
CN1CCN(c2cccc(-c3ccc4ncnc(Nc5ncco5)c4c3)c2)CC1,Trypanosoma brucei,"parasite growth, SYBR Green",,48 h,GI50,1700 nM
OC(Cn1cncn1)(Cn1cncn1)c1ccc(F)cc1F,Candida albicans,"microbial growth, broth dilution",58288,48 h,MIC,8 µM
CC1(C)S[C@@H]2[C@H](NC(=O)[C@H](N)c3ccccc3)C(=O)N2[C@H]1C(=O)O,Enterococcus faecium,microbial growth,,clinical isolate,MIC90,> 128 µg/mL
CC(=O)N1CCN(c2ccc(OCC3COC(Cn4ccnc4)(c4ccc(Cl)cc4Cl)O3)cc2)CC1 (centres unmarked),Candida albicans,"microbial growth, broth dilution",56452,48 h,MIC,2 µM
Cn1cc(Nc2ncnc3ccc(-c4cccc(N5CCOCC5)c4)cc23)cn1,Trypanosoma brucei,"parasite growth, SYBR Green",,48 h,GI50,250 nM
C/C(=N\C(=S)/N=C(\C)c1c(O)c2ccccc2oc1=O)c1c(O)c2ccccc2oc1=O,Penicillium verrucosum,"microbial growth, broth dilution",,48 h,MIC,1.95 µg/mL
O=c1[nH]c(CCl)nc2scc(-c3cccc(F)c3)c12,Trypanosoma brucei,"parasite growth, ATP luminescence",,48 h,EC50,1100 nM
C[C@@H]1[C@H](O)[C@@H](C)/C=C/C=C/C=C/C=C/C=C/C=C/C=C/[C@H](O[C@@H]2O[C@H](C)[C@@H](O)[C@H](N)[C@@H]2O)C[C@@H]2O[C@](O)(C[C@@H](O)C[C@@H](O)[C@H](O)CC[C@@H](O)C[C@@H](O)CC(=O)O[C@H]1C)C[C@H](O)[C@H]2C(=O)O,Candida albicans,"microbial growth, broth dilution",58288,48 h,MIC,< 0.25 µM
CCOC(=O)c1cnc2c([N+](=O)[O-])cc(C(F)(F)F)cc2c1NCCCN1CCOCC1,Trypanosoma brucei,"parasite growth, resazurin",,72 h,EC50,> 10000 nM
